MC4R barr agon = MC4R agonists recruiting beta-arrestin, primary screen, cell-based, luminescence, agonist arm of biased-ligand search; Melanocortin receptor 4 (Homo sapiens), P32245; 360,000 tested, 0.98% active; activation, % at 8.9 µM; U2OS MC4R beta-arrestin complementation; percent of melanotan II response, DMSO zero;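 active means activation above a per-plate cutoff, the mean activation of sample wells on that plate plus 3 SD, cut at about 8% in these data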
m5-HT2A agonist = mouse Htr2a agonists via beta-arrestin recruitment, primary screen, cell-based, luminescence; 5-hydroxytryptamine receptor 2A (Mus musculus), P35363; CHO-K1 mHTR2A beta-arrestin complementation; percent of 30 µM serotonin response; activation, % at 7.6 µM; 360,000 tested, 0.66% active; AID 624169, 2012;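 active means activation above a run cutoff, the mean activation of all tested compounds plus 3 SD, cut at about 14% in these data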;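 further: 0% = plate median of compound wells and 100% = 30 µM serotonin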
Target sequence (P35363 whole entry, looked up): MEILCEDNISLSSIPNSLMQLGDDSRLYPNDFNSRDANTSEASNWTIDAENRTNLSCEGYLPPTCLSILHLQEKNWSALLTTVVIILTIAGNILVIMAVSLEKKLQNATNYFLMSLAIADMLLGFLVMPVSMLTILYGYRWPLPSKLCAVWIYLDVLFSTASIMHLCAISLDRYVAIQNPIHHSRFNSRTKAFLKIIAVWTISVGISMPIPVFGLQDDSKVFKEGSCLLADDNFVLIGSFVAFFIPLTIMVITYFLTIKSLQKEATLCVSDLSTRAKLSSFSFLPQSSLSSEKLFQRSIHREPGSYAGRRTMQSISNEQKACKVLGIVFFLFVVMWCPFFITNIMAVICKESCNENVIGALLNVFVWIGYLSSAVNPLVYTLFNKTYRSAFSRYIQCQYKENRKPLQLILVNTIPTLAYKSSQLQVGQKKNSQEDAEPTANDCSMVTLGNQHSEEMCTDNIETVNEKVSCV
FXN GAA850 act = FXN promoter activators, primary screen, cell-based, luciferase luminescence, HEK293 lucGAA850 | HEK293 lucGAA850 FXN promoter luciferase reporter, 24 h; percent of 10 µM SAHA response | activation, % at 6 µM | 360,000 tested, 0.56% active;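 active means activation above the average of all compounds screened plus 3 SD, cutoff fixed separately per campaign, cut at about 7.5% in these data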;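 further: 0% = DMSO wells and 100% = 10 µM SAHA wells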
MC4R antagonist = MC4R antagonists of cAMP signaling, primary screen, cell-based, TR-FRET, antagonist arm of biased-ligand search. MC4R-expressing cells, MTII-stimulated cAMP, LANCE TR-FRET. inhibition, % at 6.5 µM. 360,000 tested, 0.48% active. AID 540295, 2011;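 active means inhibition above its plate's cutoff, the mean of tested wells on that plate plus 3 SD, cut at about 29% in these data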;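 further: 0% = Melanotan II alone and 100% = Melanotan II plus saturating MCL0020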
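Assay system: U2OS cells stably expressing human melanocortin 4 receptor (MC4R) / Dosing: 6.5 µM / Timing: compound 30 min, challenge 1 h, detection 1 h / Measured by: Eu-cAMP/anti-cAMP TR-FRET, emission 671 nm / Replicates: singlicate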
AHR activator = AHR activators, primary screen, cell-based, luminescence, luciferase reporter, human. AHR-responsive luciferase reporter cells. 320,000 tested, 2.5% active. activation, % at 5 µM. AID 2796, 2010; in the data active means activation above about 47%;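 further: 0% = vehicle wells and 100% = reference agonist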
GAA30 FXN cntr = GAA30 FXN promoter activators, confirmation, counter-screen for GAA850 frataxin promoter activator project, cell-based, luminescence, HEK293, lucGAA30, triplicate; shares compounds with FXN GAA850 act; HEK293 lucGAA30 FXN promoter luciferase, 24 h; DMSO = 0%, 5 µM ipriflavone = 100%; activation, % at 6 µM; 1,900 tested, 66% active;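 active means mean activation above the mean of solvent-only control wells plus 3 SD, cut at about 22% in these data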;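 further: counterscreen of GAA850 promoter hits where activity marks nonselective or luminescence artifacts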
FXN GAA850 conf = FXN GAA850 promoter activators in reporter cells, confirmation, cell-based, luminescence, HEK293 lucGAA850, triplicate | activation, % at 6 µM | 1,900 tested, 86% active | HEK293 lucGAA850 FXN promoter luciferase reporter, 24 h; 100% = activation by SAHA | shares compounds with FXN GAA850 act;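 active means mean activation above a set limit taken from the primary screen, cut at about 8% in these data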;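 further: 0% = DMSO wells and 100% = 10 µM SAHA wells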
* = called active by the depositor; . = not tested or not shown. Shown are actives, neighbours in structure and some others; about 4.7% of the full set was active somewhere.

SMILES | MC4R barr agon | m5-HT2A agonist | FXN GAA850 act | MC4R antagonist | AHR activator | GAA30 FXN cntr | FXN GAA850 conf
N#CCn1cnc2sc(-c3ccccc3)cc2c1=O | -2 | 0 | 9.2* | 20 | 15 | 76* | 28*
CC(=O)NN1C(=O)/C(=C/c2ccc(C(C)C)cc2)SC1=S | 2 | -4 | 1 | 18 | 0 | . | .
CC(C)n1nc(C(=O)Nc2cccc(S(=O)(=O)N3CCOCC3)c2)c2ccccc2c1=O | -2 | 6 | 3 | -3 | 11 | . | .
COc1ccc(C(=O)NNC(=O)c2ccc(F)c(S(=O)(=O)N3CCOCC3)c2)cc1 | -1 | 4 | -1 | 12 | -2 | . | .
Cc1noc(C)c1NC(=O)N(C)C[C@@H]1Oc2ncc(Br)cc2C(=O)N([C@@H](C)CO)C[C@H]1C | -1 | 6 | 3 | 3 | . | . | .
COc1cc2sc3cc(NCC[C@@H]4CCCN4C)ccc3c(=O)c2cc1OC | 2 | -5 | 9.9* | -12 | 8 | 83* | 42*
COC(=O)c1cccc(CC2(C)C(=O)Nc3cc(-c4ccccc4Cl)ccc32)c1 (stereo not drawn) | 2 | 3 | 17* | -7 | . | 58* | 31*
OC1CCCN(c2c3c(nc4cc(-c5cccc(F)c5)nn24)CCCC3)C1 (stereo not drawn) | -2 | 1 | 14* | 7 | 18 | 92* | 32*
O=C(c1cccs1)N1C[C@H](n2cc(C3CC3)nn2)[C@@H](O)C[C@@H]1c1ccc(Cl)cc1 | -1 | -1 | -3 | 6 | . | . | .
O=C(COc1ccc(F)cc1)Nc1ccc2c(c1)OCCO2 | 2 | 1 | 7.7* | -4 | -4 | 77* | 22*
CC(=O)c1sc(N/N=C/c2cccc(O)c2)nc1C | 3 | -6 | -1 | -3 | 1 | . | .
Cc1ccc(-c2nnn(CC(=O)N(CC3CCCO3)C(C(=O)NC3CCCCC3)c3ccc(F)cc3)n2)o1 (stereo not drawn) | -1 | -1 | 8.3* | -2 | 2 | 22* | 8.4*
CCOc1ccccc1NC(=O)Nc1ccsc1C(=O)OC | -2 | 2 | -1 | 5 | 40 | . | .
Cc1ccccc1NC(=O)N1CCCC(c2nc(-c3ccc(C(C)C)cc3)no2)C1 (stereo not drawn) | 1 | -5 | 9.2* | 6 | -12 | 61* | 28*
Cc1cn(C2CCCCC2)c(=O)[nH]c1=O | -1 | 7 | 2 | 4 | . | . | .
Oc1cccc2ccc(/C=C/c3cccs3)nc12 | -5 | -7 | 11* | 5 | 70* | 35* | 24*
ClC1=CN(C2=NCCC2)CC1 | . | 2 | . | . | . | . | .
C[C@H](CO)N1C[C@H](C)[C@@H](CN(C)C(=O)Nc2ccccc2)Oc2ccc(NC(=O)Nc3ccccc3)cc2C1=O | -1 | 5 | 1 | 6 | -1 | . | .
O=C(Nc1cccc([N+](=O)[O-])c1)c1cnccn1 | -2 | -2 | 1 | 3 | 4 | . | .
Cc1nc(NC(=O)C(C)(C)C)sc1C(=O)Cn1cc(-c2ccc(C(C)(C)C)cc2)nn1 | . | 6 | . | . | . | . | .
CN(Cc1cccs1)C(=O)C1CCN(S(=O)(=O)c2ccccc2)CC1 | -2 | 7 | 1 | -4 | -1 | . | .
CCCCc1ccc(NC(=O)CC(C)(C)C)cc1 | 3 | -4 | 7.8* | 2 | 15 | 108* | 38*
CC(=O)Nc1ccc(-c2ccnc3c2CC(C)(C(=O)Nc2ccc4c(c2)OCO4)O3)cc1 (stereo not drawn) | 0 | 0 | -5 | 1 | . | . | .
COc1ccc(NC(=O)c2sccc2-n2cccc2)cc1 | -1 | 5 | 3 | 7 | 26 | . | .
O=C(c1cccc([N+](=O)[O-])c1)N1CCN(c2cccc(Cl)c2)CC1 | 0 | -3 | -1 | -10 | -3 | . | .
SMILES | MC4R barr agon | m5-HT2A agonist | FXN GAA850 act | MC4R antagonist | AHR activator | GAA30 FXN cntr | FXN GAA850 conf
Cc1ccccc1/C=N/Nc1ncnc2nc[nH]c12 | 5 | -1 | 8.4* | -8 | 10 | 64* | 21*
Cc1nc2c(-c3ccccc3)cnn2c(N2CCOCC2)c1C | -1 | 2 | 8.3* | -6 | 32 | 127* | 44*
CCn1c2ccccc2c2cc(NC(=O)CSc3nnc(-c4cccc(OC)c4)n3N)ccc21 | -2 | -2 | 8.4* | 6 | 64* | 19 | 9.0*
CCS(=O)(=O)N1Cc2ccccc2CC1C(=O)NC(C)C12CC3CC(CC(C3)C1)C2 (stereo not drawn) | 0 | -6 | 12* | 4 | 1 | 27* | 14*
Cc1c(C(=O)Nc2nccs2)oc2ccc(F)cc12 | 2 | 6 | 5 | 7 | 40 | . | .
COc1ccc(NC(=O)CSCC(=O)Nc2cc(Cl)ccc2N2CCCC2)cc1 | 3 | -5 | 8.5* | 4 | 29 | 9 | 6
COc1ccc(N2Cc3ccc(OC)c(OC)c3C2=O)cc1 | 0 | 6 | 8.5* | -6 | -6 | 100* | 28*
O=C(CNc1cccc2ccccc12)N/N=C/C(Br)=C/c1ccccc1 | -1 | 3 | 13* | -5 | 2 | -19 | 2
COc1ccc(-c2nn3c(C4CCCCC4)nnc3s2)cc1OC | -2 | 3 | 13* | -4 | 7 | 13 | 9.7*
CC(=Nc1ccc(Br)cc1)c1sc2ccccc2c1O | 0 | 1 | 7.9* | 1 | 25 | 116* | 36*
COC(=O)C1=C(C(=O)OC)[C@]2([C@@H]3CC=CCN[C@@H](Cc4ccccc4)C(=O)N3Cc3ccccc3)C=C[C@H]1O2 | 0 | -2 | 9.1* | 1 | . | 1 | 7
S=c1[nH]nc(-c2ccco2)n1/N=C/C(Cl)=C/c1ccccc1 | -1 | -9 | 8.0* | -2 | -1 | 78* | 32*
O=C(O)c1ccc(/C=N/Nc2cccc(C(F)(F)F)c2)cc1 | -1 | 8 | 10* | 13 | 14 | 99* | 39*
CCC(C)NC(=O)c1cnn2c(C)c3c(nc12)CCCC3 (stereo not drawn) | 3 | -3 | 7.8* | -2 | 1 | 18 | 9.6*

High-throughput results from PubChem BioAssay.
